Results as given in article PMC2787731 (Biochimica et biophysica acta, 2009).
“And” between values parts separate entries of the source, which are not always exact repeats. Equal entries are not always repeated. “Also recorded” adds a separate entry of the source. Where two headings read alike, the source gives them in different places.

Assays:
[1] = biological target: T1, carboxylesterase activity of THP1 cell lysates (Homo sapiens, UniProt P23141); assay: Inhibition of carboxylesterase activity of THP1 cell lysates; assay type: biochemical
T1 sequence (P23141 18-567): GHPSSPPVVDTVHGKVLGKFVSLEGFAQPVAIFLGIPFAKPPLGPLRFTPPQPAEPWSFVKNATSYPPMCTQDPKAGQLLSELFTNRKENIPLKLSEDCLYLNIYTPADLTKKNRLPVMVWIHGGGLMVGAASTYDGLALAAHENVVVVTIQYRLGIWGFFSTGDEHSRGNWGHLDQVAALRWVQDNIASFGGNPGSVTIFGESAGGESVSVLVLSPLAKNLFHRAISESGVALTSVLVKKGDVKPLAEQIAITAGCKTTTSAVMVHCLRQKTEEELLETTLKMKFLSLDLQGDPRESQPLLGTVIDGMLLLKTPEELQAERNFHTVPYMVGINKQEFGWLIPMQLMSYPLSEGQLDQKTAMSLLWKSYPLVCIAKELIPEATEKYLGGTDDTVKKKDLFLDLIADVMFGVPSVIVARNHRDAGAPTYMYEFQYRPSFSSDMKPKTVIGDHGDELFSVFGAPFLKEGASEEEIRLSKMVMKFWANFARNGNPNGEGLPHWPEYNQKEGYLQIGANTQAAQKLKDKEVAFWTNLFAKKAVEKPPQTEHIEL

recombinant CES1 [2] = biological target: T2, recombinant CES1 (Homo sapiens, UniProt P23141); assay: Inhibition of carboxylesterase activity of recombinant human CES1; assay type: biochemical; details: for Inhibition of carboxylesterase activity of CES1 / Effect on carboxylesterase activity of recombinant CES1 (in words) / Mode of inhibition of recombinant CES1: pNPV; for Inhibition of carboxylesterase activity of CES1: concentration not given; for Mode of inhibition of recombinant CES1: curve fit of fractional inhibition, Dixon plots
T2 sequence (P23141 18-567): T1 sequence (P23141 18-567)

[3] = test system: THP1 macrophage foam cells; assay type: cell-based, human; details: 10 μM; for Change in intracellular cholesteryl esters vs vehicle control: BSA only acceptor
[4] = cited from earlier work
recombinant CES2 = biological target: T3, recombinant CES2 (Homo sapiens, UniProt O00748); assay: Inhibition of recombinant CES2 activity; assay type: biochemical
T3 sequence (O00748 27-559): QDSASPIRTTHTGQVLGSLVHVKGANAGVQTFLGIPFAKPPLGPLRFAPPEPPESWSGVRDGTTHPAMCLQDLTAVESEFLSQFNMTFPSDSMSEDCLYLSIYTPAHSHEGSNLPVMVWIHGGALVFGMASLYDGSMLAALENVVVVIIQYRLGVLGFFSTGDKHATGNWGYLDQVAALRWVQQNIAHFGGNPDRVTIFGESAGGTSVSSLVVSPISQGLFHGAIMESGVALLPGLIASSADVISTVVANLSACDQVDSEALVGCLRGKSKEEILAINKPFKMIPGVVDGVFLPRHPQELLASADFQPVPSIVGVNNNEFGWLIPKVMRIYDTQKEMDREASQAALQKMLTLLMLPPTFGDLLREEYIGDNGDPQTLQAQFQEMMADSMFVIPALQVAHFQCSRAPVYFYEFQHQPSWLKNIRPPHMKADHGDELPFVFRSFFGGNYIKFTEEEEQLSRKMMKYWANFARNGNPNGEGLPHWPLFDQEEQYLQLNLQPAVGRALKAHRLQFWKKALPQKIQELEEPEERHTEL

recombinant CES1 [5] = biological target: T2, recombinant CES1; assay: Activity-based probe; assay type: biochemical
Method in brief: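 Recombinant human CES1 was expressed in baculovirus-infected Spodoptera frugiperda cells and purified. The enzyme was preincubated with test compound for 30 min and then treated with the activity-based probe fluorophosphonate-biotin. IC50 was estimated from probe labelling.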

[6] = biological target: T4, rat CES1 ortholog (Hydrolase A) (Rattus norvegicus, UniProt P16303); assay: Inhibition of rat CES1 ortholog; assay type: biochemical
T4 sequence (P16303 19-565): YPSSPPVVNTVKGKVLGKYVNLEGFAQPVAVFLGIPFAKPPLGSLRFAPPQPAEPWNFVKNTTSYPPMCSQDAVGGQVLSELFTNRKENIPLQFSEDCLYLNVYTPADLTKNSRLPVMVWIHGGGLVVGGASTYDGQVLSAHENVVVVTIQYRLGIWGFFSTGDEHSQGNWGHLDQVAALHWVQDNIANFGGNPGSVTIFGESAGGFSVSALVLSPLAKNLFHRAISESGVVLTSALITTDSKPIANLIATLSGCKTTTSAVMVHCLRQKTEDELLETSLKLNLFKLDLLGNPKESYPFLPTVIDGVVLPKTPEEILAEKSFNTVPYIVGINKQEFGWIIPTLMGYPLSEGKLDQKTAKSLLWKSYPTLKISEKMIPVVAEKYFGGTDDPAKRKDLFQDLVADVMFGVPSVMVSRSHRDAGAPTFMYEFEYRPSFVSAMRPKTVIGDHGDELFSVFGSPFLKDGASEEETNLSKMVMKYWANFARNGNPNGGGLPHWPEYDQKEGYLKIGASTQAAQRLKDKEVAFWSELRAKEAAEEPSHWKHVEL

recombinant CES1 [7] = biological target: T2, recombinant CES1; assay type: biochemical; details: read-out: Inhibition of CES1 hydrolytic activity toward trans-permethrin, 20 μM AA; trans-permethrin 50 μM; 2% (w/v) fatty acid-free bovine serum albumin added
[8] = test system: intracellular carboxylesterase activity of THP1 cells; assay: Intracellular carboxylesterase activity in intact THP1 monocytes; assay type: cell-based, human; details: 10 μM, 80 min, pNPV
[9] = read-out: CES1 IC50, recombinant CES1, pNPV 500 μM, 15 min preincubation at 37°C
[10] = Cell lysate IC50, THP1 cell lysate, pNPV 500 μM, 15 min preincubation at 37°C
[11] = CES1 IC50, recombinant CES1, pNPV 500 μM, 15 min preincubation at 37°C

CC(C)CCC[C@@H](C)[C@H]1CC[C@H]2[C@@H]3C(=O)C=C4C[C@@H](O)CC[C@]4(C)[C@H]3CC[C@]12C [7-ketocholesterol]
Inhibitory effect on carboxylesterase activity of THP1 cell lysates (in words) ([1]; pNPV): little inhibitory activity; also recorded: minimal inhibitory effect
Inhibition of carboxylesterase activity of CES1 (recombinant CES1 [2]): < 15%

CCCCC/C=C\CC1OC1C/C=C\C/C=C\CCCC(=O)O (stereo not drawn) [11,12-EET, 11,12-Epoxy-5Z,8Z,14Z-eicosatrienoic acid]
IC50 (recombinant CES1 [2]; [9]): 27 ± 1 µM

CCCCCC1OC1C/C=C\C/C=C\C/C=C\CCCC(=O)O (stereo not drawn) [14,15-EET]
IC50 (recombinant CES1 [2]; [9]): 38 ± 1 µM

CCCCC/C=C/C=C1/C(=O)C=C[C@@H]1C/C=C\CCCC(=O)O [15-deoxy-Δ^12,14-Prostaglandin J2]
IC50 (recombinant CES1 [2]; [9]): 13 ± 3 µM

CC(C)CC[C@@H](O)[C@@H](C)[C@H]1CC[C@H]2[C@@H]3CC=C4C[C@@H](O)CC[C@]4(C)[C@H]3CC[C@]12C [22(R)-HC, 22(R)-hydroxycholesterol]
Change in free cholesterol levels vs vehicle control ([3]; 12 h): No change
Change in intracellular cholesteryl esters vs vehicle control ([3]; 12 h): significant reduction
Inhibition of carboxylesterase activity of THP1 cell lysate ([1]; 50 μM oxysterol, pNPV): ~ 30%
Inhibitory effect on carboxylesterase activity of THP1 cell lysates (in words) ([1]; pNPV): little inhibitory activity
Effect on carboxylesterase activity of recombinant CES1 (in words) (recombinant CES1 [2]): minimal activity

CC(C)[C@@H](O)CC[C@@H](C)[C@H]1CC[C@H]2[C@@H]3CC=C4C[C@@H](O)CC[C@]4(C)[C@H]3CC[C@]12C [24(S)-HC, 24(S)-hydroxycholesterol]
Inhibitory effect on carboxylesterase activity of THP1 cell lysates (in words) ([1]; pNPV): minimal inhibitory effect
Inhibitory effect on carboxylesterase activity of THP1 cell lysates (in words) ([1]; pNPV, listed as 24(S)-hydroxycholesterol): little inhibitory activity

C[C@H](CCCC(C)(C)O)[C@H]1CC[C@H]2[C@@H]3CC=C4C[C@@H](O)CC[C@]4(C)[C@H]3CC[C@]12C [25-HC, 25-hydroxycholesterol]
Inhibitory effect on carboxylesterase activity of THP1 cell lysates (in words) ([1]; pNPV): minimal inhibitory effect
Inhibitory effect on carboxylesterase activity of THP1 cell lysates (in words) ([1]; pNPV, listed as 25-hydroxycholesterol): little inhibitory activity
Inhibition of carboxylesterase activity of CES1 (recombinant CES1 [2]): < 15%

C[C@@H](CO)CCC[C@@H](C)[C@H]1CC[C@H]2[C@@H]3CC=C4C[C@@H](O)CC[C@]4(C)[C@H]3CC[C@]12C [27-HC, 27-hydroxycholesterol]
Change in intracellular cholesteryl esters vs vehicle control ([3]; 12 and 24 h): no significant changes
Change in free cholesterol levels vs vehicle control ([3]; 12 h): significantly reduced
Predicted solubility limit in aqueous solution [4]: 0.52 µM
IC50 (recombinant CES2): > 5 µM
IC50 (recombinant CES1 [5]): 0.04 ± 0.02 µM
Inhibition of carboxylesterase activity of THP1 cell lysate ([1]; 50 μM oxysterol, pNPV): ~ 78%
IC50 ([1]; IC50, carboxylesterase activity of THP1 whole-cell lysates, THP1 whole-cell lysates, pNPV): 0.033 µM
IC50 (recombinant CES1 [2]): 0.05 ± 0.02 µM
Ki (recombinant CES1 [2]; Kiapp, recombinant CES1, ester substrate 4-MUBA, data not shown): 0.0104 ± 0.0013 µM
Ki (recombinant CES1 [2]; Kiapp, recombinant CES1, substrate pNPV, 15 min preincubation with enzyme): 0.01 µM and 0.0101 µM
Mode of inhibition of recombinant CES1 (recombinant CES1 [2]): partial non-competitive inhibitor
inhibition at 0.5 µM (recombinant CES1 [2]; read-out: Maximum inhibition of CES1 activity): ~67%

CCCCC/C=C\C/C=C\C/C=C\C/C=C\CCCC(=O)O [AA, 5Z,8Z,11Z,14Z-Eicosatetraenoic acid]
IC50 [6]: 50 µM
IC50 toward rat CES1 relative to the human enzyme ([6]; rat vs human CES1): 25 fold
IC50 (recombinant CES2): > 100 µM
inhibition at 20 µM (recombinant CES1 [7]): 14%
Inhibition of carboxylesterase activity of THP1 cell lysate ([1]; 100 μM fatty acid, pNPV): ~ 90%
IC50 [1, 10]: 4 ± 1 µM
Ki (recombinant CES1 [2]): 1.7 µM
IC50 (recombinant CES1 [2]; [11]): 2 ± 1 µM
Mode of inhibition of recombinant CES1 (recombinant CES1 [2]): noncompetitive inhibition model

CCCCC[C@H](O)/C=C/[C@H]1[C@H](O)CC(=O)[C@@H]1C/C=C\CCCC(=O)O [Prostaglandin E2]
IC50 (recombinant CES1 [2]; [11]): > 100 µM

CCCCC[C@H](O)/C=C/[C@@H]1[C@@H](C/C=C\CCCC(=O)O)[C@@H](O)C[C@H]1O [Prostaglandin F2α]
IC50 (recombinant CES1 [2]; [11]): > 100 µM

C[C@H](CCC(=O)O)[C@H]1CC[C@H]2[C@@H]3[C@H](O)C[C@@H]4C[C@H](O)CC[C@]4(C)[C@H]3C[C@H](O)[C@]12C [cholate]
IC50 (recombinant CES1 [2]; read-out: IC50, CES1 enzyme activity, data not shown): ~7000 µM

CC(C)CCC[C@@H](C)[C@H]1CC[C@H]2[C@@H]3CC=C4C[C@@H](O)CC[C@]4(C)[C@H]3CC[C@]12C [cholesterol]
Inhibitory effect on carboxylesterase activity of THP1 cell lysates (in words) ([1]; pNPV): little inhibitory activity; also recorded: no inhibitory effect
Effect on carboxylesterase activity of recombinant CES1 (in words) (recombinant CES1 [2]): almost no effect

C[C@H](CC[C@@H]1OC1(C)C)[C@H]1CC[C@H]2[C@@H]3CC=C4C[C@@H](O)CC[C@]4(C)[C@H]3CC[C@]12C [epoxycholesterol, 24(S),25-epoxycholesterol]
Change in free cholesterol levels vs vehicle control ([3]; 12 and 24 h): reduced
Change in intracellular cholesteryl esters vs vehicle control ([3]; 12 and 24 h): no significant changes
Inhibition of carboxylesterase activity of THP1 cell lysate ([1]; 50 μM oxysterol, pNPV): ~ 70%
IC50 [1, 10]: 8.1 µM

CCCCC/C=C\C/C=C\CCCCCCCC(=O)O [linoleic acid, 9Z,12Z-Octadecadienoic acid]
IC50 [1, 10]: 20 ± 3 µM
IC50 (recombinant CES1 [2]; [11]): 9 ± 6 µM

CCCCCCCCCCCCCC(=O)O [myristic acid, Tetradecanoic acid]
IC50 [1, 10]: 28 ± 4 µM
IC50 (recombinant CES1 [2]; [11]): 9 ± 3 µM

CCCC/C=C\CCCCCCCC(=O)O [myristoleic acid, 9Z-Tetradecenoic acid]
IC50 [1, 10]: 23 ± 6 µM
IC50 (recombinant CES1 [2]; [11]): 12 ± 2 µM

CCCCCCCC/C=C\CCCCCCCC(=O)O [oleic acid, 9Z-Octadecenoic acid]
IC50 [1, 10]: 11 ± 4 µM
IC50 (recombinant CES1 [2]; [11]): 7 ± 3 µM

CCCCCCCCCCCCCCCC(=O)O [palmitic acid, Hexadecanoic acid]
IC50 [1, 10]: > 100 µM
IC50 (recombinant CES1 [2]; [11]): 25 ± 13 µM

CCOP(=O)(OCC)Oc1ccc([N+](=O)[O-])cc1 [paraoxon]
Inhibition of intracellular carboxylesterase activity [8]: 87%

CCCCCCCCCCCCCCCCCC(=O)O [stearic acid, Octadecanoic acid]
IC50 [1, 10]: > 100 µM
IC50 (recombinant CES1 [2]; [11]): > 100 µM

CCCCC/C=C\C/C=C\C/C=C\CCCCC(=O)O [γ-linolenic acid, 6Z,9Z,12Z-Octadecatrienoic acid]
IC50 [1, 10]: 23 ± 3 µM
IC50 (recombinant CES1 [2]; [11]): 19 ± 10 µM
